Measurements taken from ChEMBL document CHEMBL4665734, “Optimization of globomycin analogs as novel gram-negative antibiotics” (Bioorg Med Chem Lett, 2020).
In brackets after ≈: the same amount, converted by molar mass. Starred links: 1 amine or outer side, 2 acyl side, 3 side chain; linkers in the order of their positions; H or OH if unused. Non-standard residues stand in square brackets, D forms with d. Residues, ends and D or L forms follow the SMILES beside them. *: point of attachment. dAlaψ(CH2NBu)Nle = CCCC[C@@H](C(=O)[*:2])N(CCCC)C[C@@H](C)N[*:1]; X7 = CCCCCC[C@@H](O[C@H](C)CN[*:1])[C@@H](C)C(=O)[*:2]; Cyclobutyl(trans-3-NH2) = N[C@H]1C[C@H](*)C1; X4 = CCCCCCN(CCN[*:1])[C@@H](C)C(=O)[*:2]; aThr = C[C@H](O)[C@H](N)C(=O)O; NMeL = CN[C@@H](CC(C)C)C(=O)O; Chg = N[C@H](C(=O)O)C1CCCCC1; NMeNva = CCC[C@H](NC)C(=O)O; Dap = NC[C@H](N)C(=O)O

Legend:
[1] = Lipophilicity, logD of the compound at pH 7.4; conditions: buffer, pH 7.4, logD
[2] = Stability of the compound in human plasma assessed as parent compound remaining after 24 hrs; assay type: ADME, cell-free; conditions: read-out: Stabilty
Procedure, shortened: (§1)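 Test compound incubated for 24 hour in human, rat or mouse plasma. Stability is reported as the percentage of parent compound remaining.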

[3] = Stability of the compound in mouse plasma assessed as parent compound remaining after 24 hrs; assay type: ADME, cell-free; conditions: read-out: Stabilty; procedure, shortened: as §1
[4] = Stability of the compound in rat plasma assessed as parent compound remaining after 24 hrs; assay type: ADME, cell-free; conditions: read-out: Stabilty; procedure, shortened: as §1
[5] = Protein binding in rat plasma; assay type: ADME, cell-free; conditions: for fraction unbound: read-out: PPB (converted)
[6] = Protein binding in mouse plasma; assay type: ADME, cell-free; conditions: for fraction unbound: read-out: PPB (converted)
[7] = Clearance in rat liver microsomes; assay type: ADME, Microsome
Procedure, shortened: (§2)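 Intrinsic clearance in rat or mouse liver microsomes, expressed in mL/min/kg.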

[8] = Clearance in mouse liver microsomes; assay type: ADME, Microsome; procedure, shortened: as §2
[9] = Clearance in iv dosed mouse; assay type: ADME, organism-based; conditions: in vivo
[10] = Half life in iv dosed mouse; assay type: ADME, organism-based; conditions: in vivo
Escherichia coli = assay: Inhibition of LspA in Escherichia coli CFT073imp4213 harboring outer membrane-permeable mutant assessed as inhibition of bacterial growth
Procedure, shortened: (§3)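 Read-out is the minimum inhibitory concentration, reported in µM.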

Escherichia coli CFT073 = assay: Inhibition of LspA in wild type Escherichia coli CFT073 assessed as inhibition of bacterial growth; procedure, shortened: as §3
[11] = Growth inhibition of Staphylococcus aureus USA300
Enterobacter cloacae = assay: Inhibition of LspA in Enterobacter cloacae assessed as inhibition of bacterial growth
Klebsiella pneumoniae = assay: Inhibition of LspA in Klebsiella pneumoniae assessed as inhibition of bacterial growth
Pseudomonas aeruginosa = assay: Inhibition of LspA in Pseudomonas aeruginosa assessed as inhibition of bacterial growth
Acinetobacter baumannii = assay: Inhibition of LspA in Acinetobacter baumannii assessed as inhibition of bacterial growth
Jurkat = assay: Cytotoxicity against human Jurkat cells; assay type: cell-based
Procedure, shortened: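 Jurkat cell growth assay. Result reported as antiproliferative EC50.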

[12] = Stability in mouse plasma assessed as esterase-mediated compound hydrolysis by measuring parent compound remaining after 6 hrs; assay type: ADME, cell-free; conditions: read-out: Stabilty
Procedure, shortened: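 Test compound incubated for 6 hour in human or mouse plasma. Stability is reported as the percentage of parent compound remaining.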

[13] = Clearance in iv dosed rat; assay type: ADME, organism-based; conditions: in vivo
[14] = Half life in iv dosed rat; assay type: ADME, organism-based; conditions: in vivo

CCCCCC[C@H]1OC(=O)CNC(=O)[C@H]([C@H](C)O)NC(=O)[C@H](CO)NC(=O)[C@H]([C@H](C)CC)NC(=O)[C@H](CC(C)C)N(C)C(=O)[C@@H]1C
logD [1]: 3.1
remaining at 24 h [2]: 100%
remaining at 24 h [3]: 2%
remaining at 24 h [4]: 1%
Stabilty [5]: Unstable
Stabilty [6]: Unstable
CLhep predicted [7]: 37 mL/min/kg
CLhep predicted [8]: 81 mL/min/kg
clearance [9]: 286 mL/min/kg
half-life [10]: 0.3 h
MIC (Escherichia coli): 0.25 µM (≈ 0.164 µg/mL)
MIC (Escherichia coli CFT073): 44 µM (≈ 28.9 µg/mL)
MIC [11]: > 100 µM
MIC (Enterobacter cloacae): 100 µM (≈ 65.6 µg/mL)
MIC (Klebsiella pneumoniae): > 100 µM
MIC (Pseudomonas aeruginosa): > 100 µM
MIC (Acinetobacter baumannii): > 100 µM
EC50 (Jurkat): > 50 µM
remaining at 6 h [12]: 49%

CCCCCC[C@H]1C(=O)N(C)[C@@H](CC(C)C)C(=O)N[C@@H](C2CCCCC2)C(=O)N[C@@H](CN)C(=O)N[C@@H]([C@H](C)O)C(=O)NCCN1C
remaining at 24 h [2]: 92%
remaining at 24 h [3]: 81%
MIC (Escherichia coli): 0.39 µM (≈ 0.254 µg/mL)
MIC (Escherichia coli CFT073): 12 µM (≈ 7.82 µg/mL)
MIC [11]: 100 µM (≈ 65.2 µg/mL)

CCCCCCN1CCCNC(=O)[C@H]([C@H](C)O)NC(=O)[C@H](CN)NC(=O)[C@H]([C@H](C)CC)NC(=O)[C@H](CC(C)C)N(C)C(=O)[C@@H]1C
remaining at 24 h [2]: 101%
remaining at 24 h [3]: 100%
MIC (Escherichia coli): 12.5 µM (≈ 8 µg/mL)
MIC (Escherichia coli CFT073): > 100 µM
MIC [11]: > 100 µM

CCCCCCN1CCNC(=O)[C@H](CO[C@H]2C[C@H](N)C2)NC(=O)[C@H](CN)NC(=O)[C@H](C2CCCCC2)NC(=O)[C@H](CC(C)C)N(C)C(=O)[C@@H]1C (cyclo([Chg][Dap]S(Cyclobutyl(trans-3-NH2))[X4][NMeL]))
logD [1]: 1
remaining at 24 h [2]: 110%
remaining at 24 h [3]: 95%
remaining at 24 h [4]: 60%
fraction unbound [5]: 0.043
fraction unbound [6]: 0.03
CLhep predicted [7]: 26 mL/min/kg
CLhep predicted [8]: 34 mL/min/kg
clearance [13]: 8.7 mL/min/kg
half-life [14]: 1.6 h
MIC (Escherichia coli CFT073): 6.3 µM (≈ 4.45 µg/mL)
MIC [11]: 100 µM (≈ 70.7 µg/mL)
MIC (Klebsiella pneumoniae): 100 µM (≈ 70.7 µg/mL)
MIC (Pseudomonas aeruginosa): > 100 µM
MIC (Acinetobacter baumannii): > 100 µM
EC50 (Jurkat): > 100 µM

CCCC[C@H]1C(=O)N(C)[C@@H](CCC)C(=O)N[C@@H](C2CCCCC2)C(=O)N[C@@H](CN)C(=O)N[C@@H](CO[C@H]2C[C@H](N)C2)C(=O)N[C@H](C)CN1CCCC (cyclo([Chg][Dap]S(Cyclobutyl(trans-3-NH2))[dAlaψ(CH2NBu)Nle][NMeNva]))
logD [1]: 1.5
remaining at 24 h [2]: 105%
remaining at 24 h [3]: 55%
remaining at 24 h [4]: 58%
fraction unbound [5]: 0.047
fraction unbound [6]: 0.026
CLhep predicted [7]: < 6.1 mL/min/kg
CLhep predicted [8]: 32 mL/min/kg
clearance [13]: 24 mL/min/kg
half-life [14]: 6.8 h
MIC (Escherichia coli CFT073): 6.3 µM (≈ 4.54 µg/mL)
MIC [11]: 50 µM (≈ 36.1 µg/mL)
MIC (Klebsiella pneumoniae): 25 µM (≈ 18 µg/mL)
MIC (Pseudomonas aeruginosa): 100 µM (≈ 72.1 µg/mL)
MIC (Acinetobacter baumannii): 25 µM (≈ 18 µg/mL)

CCCCCCN1CCNC(=O)[C@H]([C@H](C)O)NC(=O)[C@H](CN)NC(=O)[C@H](C2CCCCC2)NC(=O)[C@H](CC(C)C)N(C)C(=O)[C@@H]1C (cyclo([Chg][Dap][aThr][X4][NMeL]))
remaining at 24 h [2]: 95%
remaining at 24 h [3]: 112%
MIC (Escherichia coli): 0.5 µM (≈ 0.326 µg/mL)
MIC (Escherichia coli CFT073): 25 µM (≈ 16.3 µg/mL)
MIC [11]: > 100 µM

CCCCCC[C@H]1O[C@H](C)CNC(=O)[C@H]([C@H](C)O)NC(=O)[C@H](CN)NC(=O)[C@H](C2CCCCC2)NC(=O)[C@H](CC(C)C)N(C)C(=O)[C@@H]1C (cyclo([Chg][Dap][aThr][X7][NMeL]))
remaining at 24 h [2]: 100%
remaining at 24 h [3]: 92%
MIC (Escherichia coli): 0.4 µM (≈ 0.272 µg/mL)
MIC (Escherichia coli CFT073): 35 µM (≈ 23.8 µg/mL)
MIC [11]: 100 µM (≈ 68.1 µg/mL)
